Laboratory results as given in ChEMBL document CHEMBL1137660, “Molecular and biochemical characterization of the chromosome-encoded class A beta-lactamase BCL-1 from Bacillus clausii” (Antimicrob Agents Chemother, 2007).
Converted amounts (≈) assume the structure as drawn.

What was measured:
Type in all cases: functional
Escherichia coli [1] = test: Antimicrobial activity against Escherichia coli BL21(DE3) by agar-dilution technique
Procedure, shortened: (§1)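 MICs by agar dilution on Mueller-Hinton agar following CLSI recommendations. E. coli DH10B clone carries EcoRI-restricted B. clausii NR DNA in pJIM2246. BL21(DE3) carries blaBCL-1 in pET9a.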

Escherichia coli [2] = test: Antimicrobial activity against Escherichia coli DH10B by agar-dilution technique; settings: K-12 substr. DH10B; procedure, shortened: as §1
Shouchella clausii [3] = test: Antimicrobial activity against Bacillus clausii NR expressing beta-lactamase BCL1 by agar-dilution technique in presence of beta-lactamase inhibitor clavulanic acid; procedure, shortened: as §1
Escherichia coli [4] = test: Antimicrobial activity against Escherichia coli BL21(DE3) carrying pET9a expressing Bacillus clausii beta-lactamase BCL1 by agar-dilution technique in presence of beta-lactamase inhibitor clavulanic acid; procedure, shortened: as §1
Escherichia coli [5] = test: Antimicrobial activity against Escherichia coli DH10B by agar-dilution technique in presence of beta-lactamase inhibitor clavulanic acid; settings: K-12 substr. DH10B; procedure, shortened: as §1
Shouchella clausii [6] = test: Antimicrobial activity against Bacillus clausii NR expressing beta-lactamase BCL1 by agar-dilution technique
Escherichia coli [7] = test: Antimicrobial activity against Escherichia coli BL21(DE3) by agar-dilution technique in presence of beta-lactamase inhibitor clavulanic acid; procedure, shortened: as §1
Escherichia coli [8] = test: Antimicrobial activity against Escherichia coli DH10B carrying pJIM2246 expressing Bacillus clausii NR beta-lactamase BCL1 by agar-dilution technique in presence of beta-lactamase inhibitor clavulanic acid; settings: K-12 substr. DH10B; procedure, shortened: as §1
Shouchella clausii [9] = test: Antimicrobial activity against Bacillus clausii ATCC 21537 by agar-dilution technique
Shouchella clausii [10] = test: Antimicrobial activity against Bacillus clausii ATCC 21537 by agar-dilution technique in presence of beta-lactamase inhibitor clavulanic acid; procedure, shortened: as §1
Escherichia coli [11] = test: Antimicrobial activity against Escherichia coli BL21(DE3) carrying pET9a expressing Bacillus clausii beta-lactamase BCL1 by agar-dilution technique
Escherichia coli [12] = test: Antimicrobial activity against Escherichia coli DH10B carrying pJIM2246 expressing Bacillus clausii NR beta-lactamase BCL1 by agar-dilution technique; settings: K-12 substr. DH10B
Escherichia coli [13] = test: Antimicrobial activity against Escherichia coli DH10B carrying pJIM2246 expressing Bacillus clausii NR beta-lactamase BCL1 by agar-dilution technique in presence of beta-lactamase inhibitor Tazobactam; settings: K-12 substr. DH10B; procedure, shortened: as §1
Escherichia coli [14] = test: Antimicrobial activity against Escherichia coli BL21(DE3) by agar-dilution technique in presence of beta-lactamase inhibitor Tazobactam; procedure, shortened: as §1
Shouchella clausii [15] = test: Antimicrobial activity against Bacillus clausii ATCC 21537 by agar-dilution technique in presence of beta-lactamase inhibitor Tazobactam; procedure, shortened: as §1
Escherichia coli [16] = test: Antimicrobial activity against Escherichia coli BL21(DE3) carrying pET9a expressing Bacillus clausii beta-lactamase BCL1 by agar-dilution technique in presence of beta-lactamase inhibitor Tazobactam; procedure, shortened: as §1
Escherichia coli [17] = test: Antimicrobial activity against Escherichia coli DH10B by agar-dilution technique in presence of beta-lactamase inhibitor Tazobactam; settings: K-12 substr. DH10B; procedure, shortened: as §1
Shouchella clausii [18] = test: Antimicrobial activity against Bacillus clausii NR expressing beta-lactamase BCL1 by agar-dilution technique in presence of beta-lactamase inhibitor Tazobactam; procedure, shortened: as §1

MIC (Escherichia coli [1]) [µg/mL]	MIC (Escherichia coli [2]) [µg/mL]	MIC (Shouchella clausii [6]) [µg/mL]	MIC (Shouchella clausii [9]) [µg/mL]	MIC (Escherichia coli [11]) [µg/mL]	MIC (Escherichia coli [12]) [µg/mL]	SMILES	further results
0.06 (≈ 0.108 µM)	0.06 (≈ 0.108 µM)	–	–	0.06 (≈ 0.108 µM)	0.06 (≈ 0.108 µM)	CO/N=C(\C(=O)N[C@@H]1C(=O)N2C(C(=O)O)=C(CSc3nc(=O)c(O)nn3C)CS[C@H]12)c1csc(N)n1 [CEFTRIAXONE]	–
1 (≈ 2.52 µM)	4 (≈ 10.1 µM)	8 (≈ 20.2 µM)	8 (≈ 20.2 µM)	16 (≈ 40.4 µM)	64 (≈ 161 µM)	CC(=O)OCC1=C(C(=O)O)N2C(=O)[C@@H](NC(=O)Cc3cccs3)[C@H]2SC1 [CEPHALOTHIN]	–
–	–	0.25 (≈ 0.835 µM)	–	–	–	C[C@@H](O)[C@H]1C(=O)N2C(C(=O)O)=C(SCCNC=N)C[C@H]12 [IMIPENEM ANHYDROUS]	–
0.25 (≈ 0.48 µM)	0.25 (≈ 0.48 µM)	64 (≈ 123 µM)	0.25 (≈ 0.48 µM)	0.25 (≈ 0.48 µM)	0.25 (≈ 0.48 µM)	CO[C@@]1(NC(=O)C(C(=O)O)c2ccc(O)cc2)C(=O)N2C(C(=O)O)=C(CSc3nnnn3C)CO[C@@H]21 (some centres not stated) [MOXALACTAM]	–
2 (≈ 5.98 µM)	32 (≈ 95.7 µM)	0.5 (≈ 1.5 µM)	0.5 (≈ 1.5 µM)	–	–	CC1(C)S[C@@H]2[C@H](NC(=O)Cc3ccccc3)C(=O)N2[C@H]1C(=O)O [PENICILLIN G]	–
1 (≈ 1.93 µM)	4 (≈ 7.73 µM)	16 (≈ 30.9 µM)	16 (≈ 30.9 µM)	32 (≈ 61.8 µM)	8 (≈ 15.5 µM)	CCN1CCN(C(=O)N[C@@H](C(=O)N[C@@H]2C(=O)N3[C@@H]2SC(C)(C)[C@@H]3C(=O)O)c2ccccc2)C(=O)C1=O [PIPERACILLIN]	MIC (Escherichia coli [13]): 2 µg/mL; MIC (Escherichia coli [14]): 0.5 µg/mL; MIC (Shouchella clausii [15]): 8 µg/mL; MIC (Escherichia coli [16]): 0.5 µg/mL; MIC (Escherichia coli [17]): 4 µg/mL; MIC (Shouchella clausii [18]): 8 µg/mL
1 (≈ 2.6 µM)	8 (≈ 20.8 µM)	8 (≈ 20.8 µM)	8 (≈ 20.8 µM)	–	–	CC1(C)S[C@@H]2[C@H](NC(=O)[C@H](C(=O)O)c3ccsc3)C(=O)N2[C@H]1C(=O)O [TICARCILLIN]	–

Second part, the molecule before the results:

SMILES	MIC (Escherichia coli [1]) [µg/mL]	MIC (Escherichia coli [2]) [µg/mL]	MIC (Shouchella clausii [6]) [µg/mL]	MIC (Shouchella clausii [9]) [µg/mL]	MIC (Escherichia coli [11]) [µg/mL]	MIC (Escherichia coli [12]) [µg/mL]	further results
CO/N=C(\C(=O)N[C@@H]1C(=O)N2C(C(=O)[O-])=C(C[N+]3(C)CCCC3)CS[C@H]12)c1csc(N)n1	0.06 (≈ 0.125 µM)	–	–	–	–	–	–
CC1(C)S[C@@H]2[C@H](NC(=O)[C@H](N)c3ccc(O)cc3)C(=O)N2[C@H]1C(=O)O [AMOXICILLIN]	1 (≈ 2.74 µM)	8 (≈ 21.9 µM)	0.5 (≈ 1.37 µM)	1 (≈ 2.74 µM)	–	–	MIC (Shouchella clausii [3]): 0.12 µg/mL; MIC (Escherichia coli [4]): 2 µg/mL; MIC (Escherichia coli [5]): 4 µg/mL; MIC (Escherichia coli [7]): 1 µg/mL; MIC (Escherichia coli [8]): 32 µg/mL; MIC (Shouchella clausii [10]; read-out: MIC): 120 µg/mL
CO/N=C(\C(=O)N[C@@H]1C(=O)N2C(C(=O)O)=C(COC(C)=O)CS[C@H]12)c1csc(N)n1 [CEFOTAXIME]	0.06 (≈ 0.132 µM)	0.06 (≈ 0.132 µM)	16 (≈ 35.1 µM)	16 (≈ 35.1 µM)	0.06 (≈ 0.132 µM)	0.12 (≈ 0.263 µM)	MIC (Shouchella clausii [3]): 16 µg/mL; MIC (Escherichia coli [4]): 0.06 µg/mL; MIC (Escherichia coli [5]): 0.06 µg/mL; MIC (Escherichia coli [7]): 0.06 µg/mL; MIC (Escherichia coli [8]): 0.06 µg/mL; MIC (Shouchella clausii [10]): 16 µg/mL
CO[C@@]1(NC(=O)Cc2cccs2)C(=O)N2C(C(=O)O)=C(COC(N)=O)CS[C@@H]21 [CEFOXITIN]	0.5 (≈ 1.17 µM)	8 (≈ 18.7 µM)	32 (≈ 74.9 µM)	16 (≈ 37.4 µM)	2 (≈ 4.68 µM)	16 (≈ 37.4 µM)	–
CO/N=C(\C(=O)N[C@@H]1C(=O)N2C(C(=O)[O-])=C(C[n+]3cccc4c3CCC4)CS[C@H]12)c1csc(N)n1 [CEFPIROME]	0.06 (≈ 0.117 µM)	0.06 (≈ 0.117 µM)	–	–	0.5 (≈ 0.972 µM)	0.12 (≈ 0.233 µM)	MIC (Shouchella clausii [3]): 8 µg/mL; MIC (Escherichia coli [4]): 0.06 µg/mL; MIC (Escherichia coli [5]): 0.06 µg/mL; MIC (Escherichia coli [7]): 0.06 µg/mL; MIC (Escherichia coli [8]): 0.06 µg/mL; MIC (Shouchella clausii [10]): 8 µg/mL
CC(C)(O/N=C(\C(=O)N[C@@H]1C(=O)N2C(C(=O)[O-])=C(C[n+]3ccccc3)CS[C@H]12)c1csc(N)n1)C(=O)O [CEFTAZIDIME]	0.06 (≈ 0.11 µM)	0.12 (≈ 0.22 µM)	–	–	0.12 (≈ 0.22 µM)	0.5 (≈ 0.915 µM)	MIC (Escherichia coli [4]): 0.06 µg/mL; MIC (Escherichia coli [5]): 0.12 µg/mL; MIC (Escherichia coli [7]): 0.06 µg/mL; MIC (Escherichia coli [8]): 0.5 µg/mL
CO/N=C(\C(=O)N[C@@H]1C(=O)N2C(C(=O)O)=C(COC(N)=O)CS[C@H]12)c1ccco1 [CEFUROXIME]	0.5 (≈ 1.18 µM)	8 (≈ 18.9 µM)	–	–	2 (≈ 4.71 µM)	16 (≈ 37.7 µM)	–
O=C(Cc1cccs1)N[C@@H]1C(=O)N2C(C(=O)[O-])=C(C[n+]3ccccc3)CS[C@H]12 [CEPHALORIDINE]	0.06 (≈ 0.144 µM)	0.12 (≈ 0.289 µM)	–	–	0.06 (≈ 0.144 µM)	0.12 (≈ 0.289 µM)	–
